Test results published in ChEMBL document CHEMBL3351726 (J Med Chem, 2014).
Calls of active or inactive are those of the source. The calls are words filed in the database; no cut-off is given here. Residues, ends and D or L forms follow the SMILES beside them.

Legend:
[1] = Retention time of the compound measured over 30 mins at flow rate of 1 mL/min by HPLC; format: physicochemical; conditions: 0.5 h
Summary of the method: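 Reversed-phase analytical HPLC or LC−MS on a SymmetryShield RP18 column (5 μm, 4.6 × 150 mm). Gradient 10−60% B over 30 min at 1 mL/min; A = 0.1% TFA in water, B = 0.1% TFA in acetonitrile.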

HEK293 = test: Selectivity ratio of IC50 for rat Nav1.2 expressed in HEK-293 cells to IC50 for human Nav1.7 expressed in HEK-293 cells; format: cell-based
[2] = molecular target: T1, Sodium channel protein type 9 subunit alpha (Homo sapiens, UniProt Q15858); test: Inhibition of human Nav1.7 expressed in HEK-293 cells assessed as time for channel-mediated current inhibition at 2 nM by time-course experiment; format: cell-based; conditions: HEK293
Summary of the method: (§1)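 HEK-293 cells on poly-D-lysine-coated dishes in DMEM at 37 °C, 5% CO2; recorded 12−48 h after plating. Whole-cell voltage-clamp sodium currents under continuous perfusion with extracellular solution. Compounds applied via a gravity-driven superfusion pipette array with its outlet about 100 μm from the cell.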
Target sequence in this assay (Q15858 whole entry, looked up, the tested form may be a part): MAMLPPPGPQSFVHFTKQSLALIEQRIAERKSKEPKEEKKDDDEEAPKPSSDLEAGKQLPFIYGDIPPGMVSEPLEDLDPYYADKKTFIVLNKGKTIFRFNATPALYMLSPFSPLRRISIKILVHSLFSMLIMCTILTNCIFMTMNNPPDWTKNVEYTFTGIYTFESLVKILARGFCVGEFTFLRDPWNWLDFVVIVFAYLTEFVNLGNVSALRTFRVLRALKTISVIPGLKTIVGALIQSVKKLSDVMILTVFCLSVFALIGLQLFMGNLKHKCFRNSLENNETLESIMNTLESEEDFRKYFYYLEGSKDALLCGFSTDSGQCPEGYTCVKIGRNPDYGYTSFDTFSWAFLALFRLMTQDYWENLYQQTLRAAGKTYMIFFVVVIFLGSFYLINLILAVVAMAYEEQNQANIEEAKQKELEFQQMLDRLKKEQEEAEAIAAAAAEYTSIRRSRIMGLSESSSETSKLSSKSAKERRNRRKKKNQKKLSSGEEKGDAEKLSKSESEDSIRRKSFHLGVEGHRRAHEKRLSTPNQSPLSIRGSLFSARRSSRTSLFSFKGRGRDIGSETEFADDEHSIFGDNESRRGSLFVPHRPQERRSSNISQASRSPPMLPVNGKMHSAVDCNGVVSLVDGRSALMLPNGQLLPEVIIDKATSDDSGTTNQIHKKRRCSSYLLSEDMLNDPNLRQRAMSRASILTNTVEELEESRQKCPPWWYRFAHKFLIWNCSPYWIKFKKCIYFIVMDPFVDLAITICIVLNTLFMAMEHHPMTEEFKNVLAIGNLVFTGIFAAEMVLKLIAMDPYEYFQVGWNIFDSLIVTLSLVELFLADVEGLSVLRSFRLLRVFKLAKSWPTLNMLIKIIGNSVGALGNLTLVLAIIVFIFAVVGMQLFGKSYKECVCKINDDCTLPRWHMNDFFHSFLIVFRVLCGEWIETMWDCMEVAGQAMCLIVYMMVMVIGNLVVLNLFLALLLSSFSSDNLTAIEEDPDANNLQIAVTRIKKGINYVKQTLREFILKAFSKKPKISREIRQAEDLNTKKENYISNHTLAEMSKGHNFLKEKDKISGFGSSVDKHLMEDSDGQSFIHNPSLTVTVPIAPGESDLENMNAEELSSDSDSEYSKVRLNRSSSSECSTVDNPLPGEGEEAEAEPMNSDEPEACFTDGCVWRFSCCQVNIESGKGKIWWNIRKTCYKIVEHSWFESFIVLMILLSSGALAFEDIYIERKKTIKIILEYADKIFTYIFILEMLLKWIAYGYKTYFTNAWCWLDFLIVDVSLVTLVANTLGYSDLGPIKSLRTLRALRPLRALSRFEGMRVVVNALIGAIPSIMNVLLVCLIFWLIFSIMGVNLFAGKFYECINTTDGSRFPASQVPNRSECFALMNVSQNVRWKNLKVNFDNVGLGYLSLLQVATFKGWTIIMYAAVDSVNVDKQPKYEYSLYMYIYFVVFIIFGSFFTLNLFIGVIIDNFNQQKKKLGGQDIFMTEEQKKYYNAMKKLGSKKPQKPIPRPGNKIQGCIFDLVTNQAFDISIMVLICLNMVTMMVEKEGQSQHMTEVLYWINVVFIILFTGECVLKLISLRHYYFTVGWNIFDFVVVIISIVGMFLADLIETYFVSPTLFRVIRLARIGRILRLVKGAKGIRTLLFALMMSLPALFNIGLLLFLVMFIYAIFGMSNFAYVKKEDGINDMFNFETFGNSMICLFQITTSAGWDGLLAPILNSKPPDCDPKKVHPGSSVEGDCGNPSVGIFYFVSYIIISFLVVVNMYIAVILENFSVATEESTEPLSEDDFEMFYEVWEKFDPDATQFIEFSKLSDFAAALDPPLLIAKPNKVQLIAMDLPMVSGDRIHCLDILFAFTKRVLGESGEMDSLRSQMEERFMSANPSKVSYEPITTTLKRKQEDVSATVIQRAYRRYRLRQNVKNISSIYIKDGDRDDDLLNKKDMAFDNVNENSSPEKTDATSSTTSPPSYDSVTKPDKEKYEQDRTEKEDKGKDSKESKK

[3] = Retention time of the compound measured over 15 mins at flow rate of 1 mL/min by HPLC
[4] = Retention time of the compound measured over 6 mins at flow rate of 0.5 mL/min by HPLC; format: physicochemical; conditions: 0.1 h
[5] = molecular target: T1, Sodium channel protein type 9 subunit alpha; test: Inhibition of human Nav1.7 expressed in HEK-293 cells at -130 to -110 mV holding potential by whole-cell voltage clamp analysis; format: cell-based, HEK293
Target sequence in this assay (Q15858 whole entry, the tested form may be a part): as the sequence (Q15858 whole entry, looked up, the tested form may be a part) above

[6] = molecular target: T1, Sodium channel protein type 9 subunit alpha; test: Inhibition of human Nav1.7 expressed in HEK-293 cells assessed as inhibition of channel-mediated current at 1 nM by time-course experiment; format: cell-based; conditions: HEK293; summary of the method: as §1
Target sequence in this assay (Q15858 whole entry, looked up, the tested form may be a part): as above

[7] = molecular target: T1, Sodium channel protein type 9 subunit alpha; test: Inhibition of human Nav1.7 expressed in HEK-293 cells assessed as inhibition of channel-mediated current at 1 nM followed by wash-out and compound treatment at 0.1 nM by time-course experiment relative to initial peak amplitude; format: cell-based; conditions: HEK293; summary of the method: as §1
Target sequence in this assay (Q15858 whole entry, looked up, the tested form may be a part): as above

SMILES	Retention_time [1] [min]	Ratio IC50 (HEK293)	TIME [2] [h]	Retention_time [3] [min]	Retention_time [4] [min]	IC50 [5] [nM]	inhibition [6]	inhibition [7] [%]
CSCC[C@@H]1NC(=O)CNC(=O)[C@H](CCC(=O)O)NC(=O)[C@@H]2CSSC[C@H](NC(=O)[C@@H](N)Cc3ccc(O)cc3)C(=O)N[C@@H](CCC(N)=O)C(=O)N[C@@H](CCCCN)C(=O)N[C@@H](Cc3c[nH]c4ccccc34)C(=O)N[C@@H](CCSC)C(=O)N[C@@H](Cc3c[nH]c4ccccc34)C(=O)N[C@@H]([C@@H](C)O)C(=O)N[C@H]3CSSC[C@H](NC(=O)[C@H](C(C)C)NC1=O)C(=O)N[C@@H](CCCNC(=N)N)C(=O)N[C@@H](CC(C)C)C(=O)N[C@@H](Cc1c[nH]c4ccccc14)C(=O)N[C@H](C(=O)N[C@@H](CCCCN)C(=O)N[C@@H](CCCCN)C(=O)N[C@@H](CCCCN)C(=O)N[C@@H](CC(C)C)C(=O)N[C@@H](Cc1c[nH]c4ccccc14)C(=O)O)CSSC[C@H](NC(=O)[C@H](CCCCN)NC(=O)[C@H](CCCNC(=N)N)NC(=O)[C@H](C)NC(=O)[C@H](CO)NC(=O)[C@H](CC(=O)O)NC3=O)C(=O)N2	14.54	40	0.0606	9.29				
CNC(=O)[C@H](Cc1c[nH]c2ccccc12)NC(=O)[C@H](CC(C)C)NC(=O)[C@H](CCCCN)NC(=O)[C@H](CCCCN)NC(=O)[C@H](CCCCN)NC(=O)[C@@H]1CSSC[C@@H]2NC(=O)[C@H](CCCCN)NC(=O)[C@H](CCCNC(=N)N)NC(=O)[C@H](CCC(=O)O)NC(=O)[C@H](CO)NC(=O)[C@H](CC(=O)O)NC(=O)[C@@H]3CSSC[C@H](NC(=O)[C@H](C(C)C)NC(=O)[C@H](CCSC)NC(=O)CNC(=O)[C@H](CCC(=O)O)NC(=O)[C@H](CSSC[C@H](NC(=O)[C@@H](N)Cc4ccc(O)cc4)C(=O)N[C@@H](CCC(N)=O)C(=O)N[C@@H](CCCCN)C(=O)N[C@@H](Cc4c[nH]c5ccccc45)C(=O)N[C@@H](CCSC)C(=O)N[C@@H](Cc4c[nH]c5ccccc45)C(=O)N[C@@H]([C@@H](C)O)C(=O)N3)NC2=O)C(=O)N[C@@H](CCCNC(=N)N)C(=O)N[C@@H](CC(C)C)C(=O)N[C@@H](Cc2c[nH]c3ccccc23)C(=O)N1	12.44	83			2.52	0.042	Active	80
COC(=O)[C@H](Cc1c[nH]c2ccccc12)NC(=O)[C@H](CC(C)C)NC(=O)[C@H](CCCCN)NC(=O)[C@H](CCCCN)NC(=O)[C@H](CCCCN)NC(=O)[C@@H]1CSSC[C@@H]2NC(=O)[C@H](CCCCN)NC(=O)[C@H](CCCNC(=N)N)NC(=O)[C@H](CCC(=O)O)NC(=O)[C@H](CO)NC(=O)[C@H](CC(=O)O)NC(=O)[C@@H]3CSSC[C@H](NC(=O)[C@H](C(C)C)NC(=O)[C@H](CCSC)NC(=O)CNC(=O)[C@H](CCC(=O)O)NC(=O)[C@H](CSSC[C@H](NC(=O)[C@@H](N)Cc4ccc(O)cc4)C(=O)N[C@@H](CCC(N)=O)C(=O)N[C@@H](CCCCN)C(=O)N[C@@H](Cc4c[nH]c5ccccc45)C(=O)N[C@@H](CCSC)C(=O)N[C@@H](Cc4c[nH]c5ccccc45)C(=O)N[C@@H]([C@@H](C)O)C(=O)N3)NC2=O)C(=O)N[C@@H](CCCNC(=N)N)C(=O)N[C@@H](CC(C)C)C(=O)N[C@@H](Cc2c[nH]c3ccccc23)C(=O)N1	13.17	5			2.93	0.6		
CSCC[C@@H]1NC(=O)CNC(=O)[C@H](CCC(=O)O)NC(=O)[C@@H]2CSSC[C@H](NC(=O)[C@@H](N)Cc3ccc(O)cc3)C(=O)N[C@@H](CCC(N)=O)C(=O)N[C@@H](CCCCN)C(=O)N[C@@H](Cc3c[nH]c4ccccc34)C(=O)N[C@@H](CCSC)C(=O)N[C@@H](Cc3c[nH]c4ccccc34)C(=O)N[C@@H]([C@@H](C)O)C(=O)N[C@H]3CSSC[C@H](NC(=O)[C@H](C(C)C)NC1=O)C(=O)N[C@@H](CCCNC(=N)N)C(=O)N[C@@H](CC(C)C)C(=O)N[C@@H](Cc1c[nH]c4ccccc14)C(=O)N[C@H](C(=O)N[C@@H](CCCCN)C(=O)N[C@@H](CCCCN)C(=O)N[C@@H](CCCCN)C(=O)N[C@@H](CC(C)C)C(=O)N[C@@H](Cc1c[nH]c4ccccc14)C(=O)Nc1ccccc1)CSSC[C@H](NC(=O)[C@H](CCCCN)NC(=O)[C@H](CCCNC(=N)N)NC(=O)[C@H](CCC(=O)O)NC(=O)[C@H](CO)NC(=O)[C@H](CC(=O)O)NC3=O)C(=O)N2	14.13	4			2.57	0.8		
[H][C@]12CSSC[C@@H](C(=O)N[C@@H](CCCCN)C(=O)N[C@@H](CCCCN)C(=O)N[C@@H](CC(C)C)C(=O)N[C@@H](Cc3c[nH]c4ccccc34)C(=O)O)NC(=O)[C@H](Cc3c[nH]c4ccccc34)NC(=O)[C@H](CC(C)C)NC(=O)[C@H](CCCNC(=N)N)NC(=O)[C@]3([H])CSSC[C@]([H])(NC(=O)[C@]([H])([C@@H](C)O)NC(=O)[C@H](Cc4c[nH]c5ccccc45)NC(=O)[C@H](CCSC)NC(=O)[C@H](Cc4c[nH]c5ccccc45)NC(=O)[C@H](CCCCN)NC(=O)[C@H](CCC(N)=O)NC(=O)[C@@H](NC(=O)[C@@H](N)Cc4ccc(O)cc4)CSSC[C@]([H])(NC1=O)C(=O)N[C@@H](CCC(=O)O)C(=O)NCC(=O)N[C@@H](CC(C)C)C(=O)N[C@@H](C(C)C)C(=O)N3)C(=O)N[C@@H](CC(=O)O)C(=O)N[C@@H](CO)C(=O)N[C@@H](C)C(=O)N[C@@H](CCCNC(=N)N)C(=O)N[C@@H](CCCCN)C(=O)N2 (HELM PEPTIDE1{Y.C.Q.K.W.M.W.T.C.D.S.A.R.K.C.C.E.G.L.V.C.R.L.W.C.K.K.L.W}$PEPTIDE1,PEPTIDE1,2:R3-16:R3|PEPTIDE1,PEPTIDE1,9:R3-21:R3|PEPTIDE1,PEPTIDE1,15:R3-25:R3$$$V2.0)	15.35	1		9.25		67		
